From ChEMBL document CHEMBL1126613, “Centrally acting serotonergic agents. Synthesis and structure-activity relationships of C-1- or C-3-substituted derivatives of 8-hydroxy-2-(di-n-propylamino)tetralin” (J Med Chem, 1993)
“And” between values parts separate entries of the source, which are not always exact repeats. Identical values can stand only once.

Assays:
Mus musculus [1] = assay: Tested in vivo for the effective dose administered orally in mouse hypothermia assay; type: functional; conditions: po
Method in brief: (§1)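 Charles River CF-1 mice (18-22 g, 4 per dose), housed individually 20 min before testing. Rectal temperature taken before dosing and 20 min after (sc 0.1 mL; oral 0.2 mL by gavage needle). A drop of ≥2 °F counted as positive. Doses started at 30 mg/kg and fell by half-log until 0/4 responded.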

Mus musculus [2] = assay: In vivo effective dose administered subcutaneously in mouse hypothermia assay.; type: functional; conditions: sc; method in brief: as §1
Mus musculus [3] = assay: Behavioral time in mouse face to face assay at 36 umol/kg administered subcutaneously; type: functional
Method in brief: (§2)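 Male CF-1 mice (Charles River, 19-29 g), 8 pairs per dose, dosed sc, ip or orally in 0.25% methylcellulose or 0.1% citric acid; 30 min absorption housed with familiar partner. Pairs from different home cages placed in small litter-floored cage; face-to-face interaction duration scored visually for 3 min. Wilcoxon rank sum (two-tailed) vs daily control, p < 0.05.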

Mus musculus [4] = assay: Behavioral time in mouse face to face assay at 0.4 umol/kg administered subcutaneously; type: functional; method in brief: as §2
Mus musculus [5] = assay: Behavioral time in mouse face to face assay at 3.6 umol/kg administered subcutaneously; type: functional; method in brief: as §2
Mus musculus [6] = assay: Behavioral time in mouse face to face assay at 0 umol/kg administered subcutaneously; type: functional; method in brief: as §2
Rattus norvegicus [7] = assay: Effect on the synthesis rate of dopamine (DOPA) accumulation at the dose of 3.6 umol/kg in the rat ventral limbic brain region; type: functional, Limbic system
Method in brief: (§3)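 Male Sprague-Dawley rats dosed sc with drug or vehicle at time zero. NSD 1015 (100 mg/kg ip) given 15 min later to block aromatic decarboxylase. Brain DOPA and 5-HTP measured by electrochemical detection with peak integration. Expressed as percent change from NSD 1015 plus saline controls. Control and test groups N = 6 each, compared by unpaired t test.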

Rattus norvegicus [8] = assay: Effect on the synthesis rate of 5 HTP accumulation at the dose of 3.6 umol/kg in the rat ventral limbic brain region; type: functional, Limbic system; method in brief: as §3
Felis catus [9] = species: Felis catus; assay: Maximum decrease observed; type: functional; parameters: unit not given here
Felis catus [10] = assay: Maximum decrease on arterial blood pressure at 1 mg/kg; type: functional
Method in brief: (§4)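 Adult cats (2.5-4.0 kg) anesthetized with ketamine 11 mg/kg im, then chloralose 80 mg/kg iv. Femoral artery cannulated for blood pressure, femoral vein for drug. Ventilated, paralyzed with gallamine 4 mg/kg iv, rectal temperature held at 37-38 °C. Cumulative iv doses given at 20-min intervals. Maximum decrease reported following a 1 mg/kg iv dose.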

Felis catus [11] = assay: Dose on arterial blood pressure (BP) in anesthetized cat; type: functional; method in brief: as §4
Felis catus [12] = species: Felis catus; assay: Dose at which the SND has been reduced to 50% of the pretreatment value; type: functional
Method in brief: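 Adult cats (2.5-4.0 kg), ketamine 11 mg/kg im then chloralose 80 mg/kg iv, ventilated, gallamine-paralyzed, rectal temperature 37-38 °C. Sympathetic nerve discharge quantified by cumulative integration. Cumulative iv doses were given at 20-min intervals. Value is the dose reducing discharge to 50% of pretreatment.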

Mus musculus [13] = assay: Behavioral time in mouse face to face assay at 34 umol/kg administered subcutaneously; type: functional; method in brief: as §2
Mus musculus [14] = assay: Behavioral time in mouse face to face assay at 0.3 umol/kg administered subcutaneously; type: functional; method in brief: as §2
Mus musculus [15] = assay: Behavioral time in mouse isolation-induced aggression assay at 34 umol/kg administered intraperitoneally; type: functional
Method in brief: (§5)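 Male CF-1 mice. Residents were isolated singly for at least 1 month; group-housed intruders were kept 4-6/cage. Mice weighed 28-30 g at first test. Residents got drug ip or orally in 0.25% methylcellulose or 0.1% citric acid 30 min before an untreated intruder was introduced. Latency to fighting was recorded, capped at 600 s. Dosing was blind, 6/group (vehicle n = 12), Wilcoxon rank sum.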

Mus musculus [16] = assay: Behavioral time in mouse face to face assay at 3.4 umol/kg administered subcutaneously; type: functional; method in brief: as §2
Mus musculus [17] = assay: Behavioral time in mouse isolation-induced aggression assay at 10 umol/kg administered intraperitoneally; type: functional; method in brief: as §5
Mus musculus [18] = assay: Behavioral time in mouse isolation-induced aggression assay at 3.4 umol/kg administered intraperitoneally; type: functional; method in brief: as §5
Mus musculus [19] = assay: Tested in vivo for the maximum temperature decrease in mouse hypothermia assay.; type: functional
Method in brief: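 CF-1 mice (18-22 g, 4 per dose), dosed sc or orally. Rectal temperature measured before dosing and 20 min after. The mean maximum temperature drop (°F) at 20 min after any dose is recorded as an efficacy index.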

Rattus norvegicus [20] = assay: Effect on the synthesis rate of dopamine (DOPA) accumulation at the dose of 3.4 umol/kg in the rat ventral limbic brain region; type: functional, Limbic system; method in brief: as §3
Rattus norvegicus [21] = assay: Effect on the synthesis rate of 5 HTP accumulation at the dose of 3.4 umol/kg in the rat ventral limbic brain region; type: functional, Limbic system; method in brief: as §3
Rattus norvegicus [22] = assay: Effect on the synthesis rate of dopamine (DOPA) accumulation at the dose of 100 umol/kg in the rat ventral limbic brain region; type: functional, Limbic system; method in brief: as §3
Rattus norvegicus [23] = assay: Effect on the synthesis rate of dopamine (DOPA) accumulation at the dose of 10 uM/kg in the rat ventral limbic brain region; type: functional, Limbic system; method in brief: as §3
Rattus norvegicus [24] = assay: Effect on the synthesis rate of 5 HTP accumulation at the dose of 10 umol/kg in the rat ventral limbic brain region; type: functional, Limbic system; method in brief: as §3
Rattus norvegicus [25] = assay: Effect on the synthesis rate of 5 HTP accumulation at the dose of 100 umol/kg in the rat ventral limbic brain region; type: functional, Limbic system; method in brief: as §3
Mus musculus [26] = assay: Behavioral time in mouse face to face assay at 0.3 umol/kg administered perorally; type: functional; method in brief: as §2
Mus musculus [27] = assay: Behavioral time in mouse face to face assay at 0 umol/kg administered perorally; type: functional; method in brief: as §2
Rattus norvegicus [28] = assay: Effect on the synthesis rate of dopamine (DOPA) accumulation at the dose of 9.7 umol/kg in the rat ventral limbic brain region; type: functional, Limbic system; method in brief: as §3
Rattus norvegicus [29] = assay: Effect on the synthesis rate of 5 HTP accumulation at the dose of 9.7 umol/kg in the rat ventral limbic brain region; type: functional, Limbic system; method in brief: as §3
Mus musculus [30] = assay: In vivo effective dose administered orally in mouse hypothermia assay (approximate ED50).; type: functional; conditions: po; method in brief: as §1
Mus musculus [31] = assay: Behavioral time in mouse face to face assay at 32.5 umol/kg administered perorally; type: functional; method in brief: as §2
Mus musculus [32] = assay: Behavioral time in mouse isolation-induced aggression assay at 9.7 umol/kg administered perorally; type: functional; method in brief: as §5
Mus musculus [33] = assay: Behavioral time in mouse face to face assay at 3.2 umol/kg administered perorally; type: functional; method in brief: as §2
Mus musculus [34] = assay: Behavioral time in mouse isolation-induced aggression assay at 0 umol/kg administered perorally; type: functional; method in brief: as §5
Mus musculus [35] = assay: Behavioral time in mouse isolation-induced aggression assay at 32.5 umol/kg administered perorally; type: functional; method in brief: as §5
Rattus norvegicus [36] = assay: Effect on the synthesis rate of dopamine (DOPA) accumulation at the dose of 3.2 umol/kg in the rat ventral limbic brain region; type: functional, Limbic system; method in brief: as §3
Rattus norvegicus [37] = assay: Effect on the synthesis rate of 5 HTP accumulation at the dose of 3.2 umol/kg in the rat ventral limbic brain region; type: functional, Limbic system; method in brief: as §3
Rattus norvegicus [38] = species: Rattus norvegicus; assay: Effect on the synthesis rate of dopamine (DOPA) accumulation at the dose of […] in the rat ventral limbic brain region; type: functional, Limbic system
Rattus norvegicus [39] = species: Rattus norvegicus; assay: Effect on the synthesis rate of 5 HTP accumulation at the dose of […] in the rat ventral limbic brain region; type: functional, Limbic system
Felis catus [40] = assay: Effect on arterial blood pressure (BP) in anesthetized cat; type: functional; method in brief: as §4

Structure (SMILES) | ED50 (Mus musculus [1]) [µmol/kg] | ED50 (Mus musculus [2]) [µmol/kg] | Max decrease (Felis catus [9]) | Max decrease (Felis catus [10]) | BP (Felis catus [11]) [%] | ED50 (Felis catus [12]) [µmol/kg] | TMP.decrease (Mus musculus [19]) | other results
C=CCN[C@@H]1CCc2cccc(O)c2[C@@H]1CC=C | > 107 | 1.1 | – | – | – | – | – | Time (Mus musculus [3]): 2.6 s; Time (Mus musculus [4]): 0.8 s; Time (Mus musculus [5]): 0.5 s; Time (Mus musculus [6]): 0.8 s; Change (Rattus norvegicus [7]): 38%; Change (Rattus norvegicus [8]): -48%
C=CC[C@H]1c2c(cccc2OC)CC[C@H]1NCC1CC1 | 134 | 18 | 10 | 58 | 65 | 0.27 | – | –
C=CCN[C@@H]1CCc2cccc(OC)c2[C@@H]1CO | > 106 | 1.4 | 5 | 48 | 82 | 0.09 | – | –
C=CCN[C@@H]1CCc2cccc(OC)c2[C@@H]1CC=C | 44 | 7.9 | 18 | 58 | 70 | 0.54 | 9.8 degrees F and 6.6 degrees F | Time (Mus musculus [13]): 4.3 s; Time (Mus musculus [14]): 0.9 s; Time (Mus musculus [15]): 290 s; Time (Mus musculus [16]): 1.4 s; Time (Mus musculus [17]): 130 s; Time (Mus musculus [18]): 45 s; Time (Mus musculus [6]): 1.1 s; Change (Rattus norvegicus [20]): -21%; Change (Rattus norvegicus [21]): -60%
C=CC[C@H]1c2c(cccc2OC)CC[C@H]1NCCC | 78 | 3.4 | 10 | 57 | 85 | 0.27 | 7.6 degrees F and 6 degrees F | Change (Rattus norvegicus [20]): 2.2%; Change (Rattus norvegicus [21]): -50%
CCC[C@H]1c2c(O)cccc2CC[C@H]1N(CCC)CCC | > 92 | 9.5 | – | – | – | – | 6.9 degrees F | –
CCCN[C@@H]1CCc2cccc(OC)c2[C@@H]1CCC | > 101 | 14 | – | – | – | – | 6.5 degrees F | –
C=CC[C@H]1c2cccc(OC)c2CC[C@H]1NCCC | – | – | – | – | – | – | – | Change (Rattus norvegicus [22]): -24%; Change (Rattus norvegicus [23]): 35%; Change (Rattus norvegicus [24]): 17%; Change (Rattus norvegicus [25]): -36%
C=CC[C@H]1c2c(cccc2OC)CC[C@H]1N(CCC)CCC | – | > 89 | – | – | – | – | – | –
CCCN[C@@H]1CCc2cccc(OC)c2[C@H]1CC1CC1 | 99 | 13 | – | – | – | – | – | Time (Mus musculus [26]): 1.5 s; Time (Mus musculus [27]): 2 s and 5 s; Change (Rattus norvegicus [28]): 18.7%; Change (Rattus norvegicus [29]): -43.7%
COc1cccc2c1[C@H](CC1CC1)[C@H](NCC1CC1)CC2 | – | 23 | – | – | – | – | 6.8 degrees F | ED50 (Mus musculus [30]): > 93 µmol/kg
C=CCN[C@@H]1CCc2cccc(OC)c2[C@@H]1CC1CC1 | – | 32 | – | – | – | – | 7.1 degrees F | –
C=CCN(CCC)[C@@H]1CCc2cccc(OC)c2C1=C | – | > 97 | 20 | 51 | 59 | 0.91 | 3.6 degrees F | Time (Mus musculus [31]): 2.5 s; Time (Mus musculus [26]): 1.9 s; Time (Mus musculus [32]): 61 s; Time (Mus musculus [33]): 1.9 s; Time (Mus musculus [34]): 56 s; Time (Mus musculus [35]): 416 s; Time (Mus musculus [27]): 0.7 s; Change (Rattus norvegicus [36]): -36%; Change (Rattus norvegicus [37]): -52%
CCC[C@H]1c2c(cccc2OC)CC[C@H]1N(CCC)CCC | – | 51 | – | 87 | – | > 2.94 | 2.8 degrees F | Max decrease (Felis catus [11]): 137; Change (Rattus norvegicus [38]): -14%; Change (Rattus norvegicus [39]): -3.9%
C=CCN[C@@H]1CCc2cccc(OC)c2[C@H]1CC1CC1 (relative stereo) | – | 24 | – | – | – | – | 6.2 degrees F | ED50 (Mus musculus [30]): > 97 µmol/kg
C=CCN[C@@H]1CCc2cccc(OC)c2[C@H]1CC=C (relative stereo) | 79 | 5.9 | 10 | 45 | 59 | 1.19 | 11.5 degrees F and 6.6 degrees F | –
C=CC[C@@H]1c2c(cccc2OC)CC[C@H]1NCC1CC1 (relative stereo) | > 97 | 10 | 21 | 46 | – | 0.81 | 11.5 degrees F | BP (Felis catus [40]): 65%
